Reference: ChEMBL document CHEMBL2040833, “Metabolism-based synthesis, biologic evaluation and SARs analysis of O-methylated analogs of quercetin as thrombin inhibitors” (Eur J Med Chem, 2012)

How the values were obtained:
[1] = target: Thrombin (Oryctolagus cuniculus) (UniProt Q28731); assay: Inhibition of thrombin in New Zealand rabbit plasma assessed as fibrinogen level at 100 uM by coagulometry
Summary of the method: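 Citrated rabbit platelet-poor plasma (3000 rpm 10 min). 10 µl PPP incubated with 90 µl imidazole buffer 3 min at 37 °C, then 50 µl FIB agent and 10 µl sample (in 80% ethanol) added; fibrinogen content read on coagulometer with commercial kit; reduction in FIB content scored.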

[2] = target: Thrombin (Oryctolagus cuniculus) (UniProt Q28731); assay: Inhibition of thrombin in New Zealand rabbit plasma assessed as prothrombin time at 100 uM by coagulometry
Summary of the method: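 40 µl PPP preincubated 3 min at 37 °C, then 40 µl thromboplastin agent plus 20 µl sample (in 80% ethanol) added; clotting read by coagulometer with commercial kit; activity expressed as INR increase.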

[3] = target: Thrombin (Oryctolagus cuniculus) (UniProt Q28731); assay: Inhibition of thrombin in New Zealand rabbit plasma assessed as thrombin time at 100 uM after 3 mins by coagulometry
Summary of the method: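 Using citrated rabbit platelet-poor plasma, 40 µl PPP was held 3 min at 37 °C, then 40 µl thrombin solution and 20 µl sample (in 80% ethanol) were added for 3 min at 37 °C. Clotting time was measured by coagulometer with a commercial kit, and prolongation was scored.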

[4] = target: Thrombin (Oryctolagus cuniculus) (UniProt Q28731); assay: Inhibition of thrombin in New Zealand rabbit plasma assessed as activated partial thromboplastin time at 100 uM after 3 mins by coagulometry
Summary of the method: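 Sample in 80% ethanol; 10 µl sample and 50 µl PPP incubated with 50 µl APTT-activating agent 3 min at 37 °C, then 50 µl CaCl2 added; clotting time by coagulometer with commercial kit; prolongation scored.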

| SMILES | Activity [1] [g/L] | PT [2] [s] | TT [3] [s] | APTT [4] [s] |
| --- | --- | --- | --- | --- |
| COc1c(-c2ccc(O)c(O)c2)oc2cc(O)cc(OC)c2c1=O | 5.4 | 5.7 | 20 | 63.7 |
| COc1cc(O)c2c(=O)c(OC)c(-c3ccc(O)c(O)c3)oc2c1 | 7.3 | 7.3 | 22.5 | 54.7 |
| COc1cc(O)c2c(=O)c(O)c(-c3ccc(O)c(O)c3)oc2c1 | 5.4 | 6.8 | 23 | 72.6 |
| COc1cc(O)c2c(=O)c(O)c(-c3ccc(OC)c(O)c3)oc2c1 | 5.9 | 7.4 | 14.8 | 46.2 |
| COc1ccc(-c2oc3cc(O)cc(OC)c3c(=O)c2O)cc1OC | 7.9 | 5.1 | 15.9 | 49.3 |
| COc1c(-c2ccc(O)c(O)c2)oc2cc(O)cc(O)c2c1=O | 4.7 | 4.8 | 22.9 | 50.2 |
| COc1cc(-c2oc3cc(O)cc(OC)c3c(=O)c2O)ccc1O | 6.2 | 5.8 | 22.3 | 57.6 |
| O=c1c(O)c(-c2ccc(O)c(O)c2)oc2cc(O)cc(O)c12 | 5.8 | 6.2 | 19.2 | 30.3 |
| COc1cc(OC)c2c(=O)c(OC)c(-c3ccc(OC)c(OC)c3)oc2c1 | 8.9 | 5.2 | 11.6 | 40.3 |
| COc1cc(O)c2c(=O)c(OC)c(-c3ccc(OC)c(O)c3)oc2c1 | 5.3 | 6 | 14.9 | 61.7 |
| COc1cc(-c2oc3cc(O)cc(O)c3c(=O)c2O)ccc1O | 5.4 | 5.3 | 20.5 | 82.3 |
| COc1ccc(-c2oc3cc(O)cc(O)c3c(=O)c2O)cc1OC | 6.6 | 5.8 | 9.9 | 58.7 |
| COc1cc(O)cc2oc(-c3ccc(O)c(O)c3)c(O)c(=O)c12 | 5 | 7.6 | 19.4 | 49.2 |
| COc1cc(O)c2c(=O)c(OC)c(-c3ccc(OC)c(OC)c3)oc2c1 | 8.4 | 5.4 | 14.2 | 42.4 |
| COc1cc(OC)c2c(=O)c(O)c(-c3ccc(O)c(O)c3)oc2c1 | 5.1 | 6.9 | 21.8 | 67.6 |
| COc1ccc(-c2oc3cc(O)cc(O)c3c(=O)c2O)cc1O | 7.5 | 6.9 | 16.6 | 49.8 |
